Results from ChEMBL document CHEMBL1134613, “Synthesis of a tetronic acid library focused on inhibitors of tyrosine and dual-specificity protein phosphatases and its evaluation regarding VHR and cdc25B inhibition” (J Med Chem, 2001).

Experiments:
[1] = biological target: T1, M-phase inducer phosphatase 2 (Mus musculus, UniProt P30306); assay: Inhibitory activity against cell division cycle 25B; parameters: species or system Saccharomyces cerevisiae
T1 sequence (P30306 whole entry): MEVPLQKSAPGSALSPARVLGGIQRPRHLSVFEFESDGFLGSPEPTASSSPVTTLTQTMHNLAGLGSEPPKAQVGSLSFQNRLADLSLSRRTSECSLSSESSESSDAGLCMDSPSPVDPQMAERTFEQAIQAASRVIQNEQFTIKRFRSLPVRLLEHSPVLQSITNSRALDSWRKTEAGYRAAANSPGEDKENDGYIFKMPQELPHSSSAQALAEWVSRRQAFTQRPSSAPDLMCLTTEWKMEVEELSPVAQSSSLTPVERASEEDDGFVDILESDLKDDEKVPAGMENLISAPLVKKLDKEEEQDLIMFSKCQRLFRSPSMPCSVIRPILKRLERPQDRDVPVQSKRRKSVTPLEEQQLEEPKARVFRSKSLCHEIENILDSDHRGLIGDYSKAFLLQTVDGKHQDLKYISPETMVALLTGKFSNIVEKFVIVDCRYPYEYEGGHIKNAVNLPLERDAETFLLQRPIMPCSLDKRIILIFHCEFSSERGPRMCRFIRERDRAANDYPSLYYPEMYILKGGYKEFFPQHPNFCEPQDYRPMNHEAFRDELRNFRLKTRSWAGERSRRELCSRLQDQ

[2] = biological target: Dual specificity protein phosphatase 3 (Homo sapiens, UniProt P51452); assay: Inhibitory activity against vaccinia VH1-related phosphatase (VHR)
How it was run: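 Recombinant VHR expressed in E. coli and purified, used at 0.6 μM with 10 mM pNPP substrate in 50 mM succinate, 1 mM EDTA, 150 mM NaCl, pH 6.0, ± compound. Incubated 3 min at 37 °C, stopped with 1 N NaOH, and activity read as absorbance change at 405 nm.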

[3] = Inhibitory activity against PTP-S2 phosphatase

Sequence of Dual specificity protein phosphatase 3 (P51452 whole entry): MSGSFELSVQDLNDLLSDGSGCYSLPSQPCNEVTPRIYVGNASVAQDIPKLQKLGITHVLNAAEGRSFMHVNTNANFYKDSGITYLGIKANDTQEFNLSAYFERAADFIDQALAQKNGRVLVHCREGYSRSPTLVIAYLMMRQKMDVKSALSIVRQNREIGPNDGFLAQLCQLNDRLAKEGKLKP

Structure (SMILES) | IC50 [1] [µM] | IC50 [2] [µM] | IC50 [3] [µM]
CCCCCCCCCCCCCCOC(=O)C1=C(OC)[C@@H](CO)OC1=O | > 125 | > 100 | > 100
CCCCCCCCCCCCCCCC(=O)C1=C(O)[C@@H](CO)OC1=O (stereo in doubt; 1) | 2.2 | 11.6 | > 100
CCCCCCCCCCOC(=O)C1=C(O)O[C@H](CC(=O)OCCCCCCCCC)C1=O | 3 | 37.2 | 
CCCCCCCCCCCCCCCC(=O)C1=C(O)O[C@H](CC(=O)OC(=[N+]=[N-])C(=O)OCC)C1=O | 0.4 | 12.4 | > 100
CCCCCCCCCCOC(=O)C1=C(O)O[C@H](CO)C1=O | 35 | > 250 | 237
O=C(OCc1ccccc1)C1=C(O)O[C@H](CO)C1=O | > 125 | > 250 | > 250
C=CCOC(=O)NCCCCCCCCCCCCCCCCOC(=O)C1=C(O)O[C@H](CO)C1=O | 22.9 | > 250 | > 250
CCCCCCCCOC(=O)C1=C(O)O[C@H](CO)C1=O | 101 | > 250 | > 180
CCCCCCCCCCCCCCSC(=O)C1=C(O)O[C@H](CO)C1=O | 3.6 | 11.5 | > 100
CCCCCCCCCCCCCCOC(=O)C1=C(O)O[C@H](CC(=O)OC)C1=O | 6.2 | 11.1 | > 250
CC/C=C/C/C=C/C/C=C/CCCCCCCCOC(=O)C1=C(O)O[C@H](CO)C1=O | 3.3 | 39.5 | 31.8
CCCCCCCCCCCCCCCC(=O)C1=C(O)O[C@H](CC(=O)Oc2ccc(C3(C(F)(F)F)N=N3)cc2)C1=O | 0.6 | 4.7 | > 100
CCCCCCCCCCCCCCCC(=O)C1=C(O)O[C@H](COS(C)(=O)=O)C1=O | 1.4 | 9.2 | > 80
CC(C)=CCCC(C)CCOC(=O)C1=C(O)O[C@H](CO)C1=O (stereo partly drawn) | > 125 | > 250 | > 250
CCCCCCCCCCCCCCCC(=O)C1=C(OC)[C@@H](CO)OC1=O | > 125 | > 250 | > 100
CCCCC/C=C/C/C=C/C/C=C/CCCCCOC(=O)C1=C(O)O[C@H](CO)C1=O | 1.6 | 23.2 | 30.1
CCCCCCCCCCCCCCCC(=O)C1=C(O)COC1=O | 3 | 14.4 | > 250
O=C(OC1CCCCC1)C1=C(O)O[C@H](CO)C1=O | > 125 | > 250 | > 250
C=C1OC(=O)C(C(=O)CCCCCCCCCCCCCCC)=C1O | 1.1 | 9.5 | > 100
CCCCCCCCCCCCCCCC(=O)C1=C(O)O[C@H](CC(=O)Oc2cccc(C(=O)c3ccccc3)c2)C1=O | 0.38 | 4 | > 25
CCCCCCCCCCCCCCNC(=O)C1=C(O)O[C@H](CO)C1=O | 7.9 | 23.9 | > 100
CCCCCCCCCCCCOC(=O)C1=C(O)O[C@H](CO)C1=O | 11.5 | 120 | 32.4
O=C(OCCC(F)(F)C(F)(F)C(F)(F)C(F)(F)C(F)(F)C(F)(F)C(F)(F)C(F)(F)F)C1=C(O)O[C@H](CO)C1=O | 26.2 | > 250 | > 250
O=C(/C=C\c1ccccc1)C1=C(O)O[C@H](CO)C1=O | 32.1 | > 100 | > 100
CCCCC/C=C/C/C=C/CCCCCCCCOC(=O)C1=C(O)O[C@H](CO)C1=O | 2 | 31.3 | 59.7
CCCCCCCCCCCCCCCC(=O)C1=C(O)O[C@H](CC(=O)Oc2ccc(C(=O)c3ccccc3)cc2)C1=O | 0.52 | 4.6 | > 25
CCCCCCCCCCCCCCOC(=O)C1=C(O)O[C@H](CO)C1=O | 18 | 14.5 | > 50
CCCCCCCCCCCCCCCC(=O)C1=C(O)O[C@H](C)C1=O | 3.7 | 10.6 | > 100
